# Reference: ChEMBL document CHEMBL4414601 (J Med Chem, 2019)
# Columns and labels:
# [1] = Aqueous solubility of compound; conditions: buffer
# [2] = Clearance in mouse liver microsomes at 0.5 uM measured up to 45 mins in presence of NADPH by HPLC-MS/MS analysis; type: ADME, Microsome
# [3] = Clearance in human liver microsomes at 0.5 uM measured up to 45 mins in presence of NADPH by HPLC-MS/MS analysis; type: ADME, Microsome
# [4] = molecular target: T1, Amine oxidase [flavin-containing] A (Homo sapiens, UniProt P21397); test: Inhibition of human MAO-A
# T1 sequence (P21397 whole entry): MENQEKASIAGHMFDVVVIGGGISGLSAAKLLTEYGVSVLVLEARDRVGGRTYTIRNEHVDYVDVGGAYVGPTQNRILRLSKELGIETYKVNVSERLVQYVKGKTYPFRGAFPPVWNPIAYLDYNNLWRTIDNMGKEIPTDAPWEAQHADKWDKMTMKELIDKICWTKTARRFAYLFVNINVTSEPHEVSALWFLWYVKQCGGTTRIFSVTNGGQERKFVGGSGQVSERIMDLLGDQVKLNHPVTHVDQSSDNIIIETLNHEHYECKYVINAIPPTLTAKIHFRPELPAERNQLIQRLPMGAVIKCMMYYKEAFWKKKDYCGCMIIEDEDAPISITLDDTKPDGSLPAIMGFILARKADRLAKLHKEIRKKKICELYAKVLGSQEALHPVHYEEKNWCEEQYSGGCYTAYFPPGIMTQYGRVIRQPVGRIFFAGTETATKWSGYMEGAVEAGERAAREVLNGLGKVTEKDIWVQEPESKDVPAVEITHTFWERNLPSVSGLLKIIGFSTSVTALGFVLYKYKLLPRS
# [5] = molecular target: Beta-2 adrenergic receptor (Homo sapiens, UniProt P07550); test: Agonist activity at human beta2 adrenoceptor
# [6] = molecular target: Voltage-gated potassium channel, IKs; KCNQ1(Kv7.1)/KCNE1(MinK) (Homo sapiens, UniProt P15382+P51787); test: Inhibition of human KCNQ1/KCNE1
# [7] = molecular target: T2, Aryl hydrocarbon receptor (Homo sapiens, UniProt P35869); test: Agonist activity at human aryl hydrocarbon receptor
# T2 sequence (P35869 whole entry): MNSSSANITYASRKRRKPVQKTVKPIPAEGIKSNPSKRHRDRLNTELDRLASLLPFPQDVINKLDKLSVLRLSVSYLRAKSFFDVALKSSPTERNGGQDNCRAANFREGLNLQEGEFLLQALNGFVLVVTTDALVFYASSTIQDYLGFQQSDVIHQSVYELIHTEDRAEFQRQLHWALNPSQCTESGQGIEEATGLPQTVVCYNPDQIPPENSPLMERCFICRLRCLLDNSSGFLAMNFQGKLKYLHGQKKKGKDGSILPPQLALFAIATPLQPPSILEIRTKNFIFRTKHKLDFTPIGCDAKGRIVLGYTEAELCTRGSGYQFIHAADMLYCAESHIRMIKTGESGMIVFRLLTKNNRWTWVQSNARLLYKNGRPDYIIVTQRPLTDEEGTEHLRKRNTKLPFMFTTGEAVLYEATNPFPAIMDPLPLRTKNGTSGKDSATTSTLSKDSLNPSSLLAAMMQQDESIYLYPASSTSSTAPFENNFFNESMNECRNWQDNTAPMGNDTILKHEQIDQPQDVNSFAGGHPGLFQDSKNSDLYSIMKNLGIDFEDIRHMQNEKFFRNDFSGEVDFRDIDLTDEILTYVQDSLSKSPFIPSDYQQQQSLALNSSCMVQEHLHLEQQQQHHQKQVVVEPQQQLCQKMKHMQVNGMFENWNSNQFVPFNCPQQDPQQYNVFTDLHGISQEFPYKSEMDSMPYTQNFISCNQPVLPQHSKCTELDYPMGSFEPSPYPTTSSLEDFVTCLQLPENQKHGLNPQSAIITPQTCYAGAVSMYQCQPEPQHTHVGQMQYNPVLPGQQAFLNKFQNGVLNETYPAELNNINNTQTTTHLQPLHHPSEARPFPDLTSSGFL
# [8] = molecular target: Acetylcholinesterase (Homo sapiens, UniProt P22303); test: Inhibition of AChE (unknown origin)
# [9] = molecular target: Voltage-dependent L-type calcium channel subunit alpha-1C (Homo sapiens, UniProt Q13936); test: Inhibition of human L-type CaV1.2
# [10] = test system: Plasmodium falciparum; test: (§1) Antiplasmodial activity against Plasmodium falciparum 3D7A asexual erythrocytic stage assessed as reduction in [3H]hypoxanthine incorporation preincubated for 72 hrs followed by [3H]hypoxanthine addition and measured after 24 hrs by microbeta scintillation counting method; type: functional, organism-based
# [11] = test system: Plasmodium falciparum; test: as §1, with “3D7A harboring with PKG T618Q mutant” for “3D7A”, “48” for “72”; type: functional, organism-based
# [12] = molecular target: Calcium-dependent protein kinase 1 (Plasmodium falciparum, UniProt P62344); test: Binding affinity to CDPK1 in Plasmodium falciparum 3D7 blood stage extract incubated for 1 hr in presence of ATP-competitive kinase inhibitor by kinobeads based pull down assay; conditions: read-out: Kd(app)
# In short: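 Chemoproteomic competition used kinobeads or Sepharose beads derivatized with ligand at 1 mM. Free compound was tested at six concentrations between 0.08 and 20 μM, in two independent experiments. Proteins were SP3-digested, TMT 10-plex labelled and measured by LC-MS/MS. IC50s came from competition curves, and apparent Kd was corrected for protein depletion by the beads.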
# [13] = molecular target: T3, Casein kinase I (Plasmodium falciparum (isolate 3D7), UniProt Q8IHZ9); test: Binding affinity to CK1 in Plasmodium falciparum 3D7 blood stage extract incubated for 1 hr by kinobeads based pull down assay; conditions: read-out: Kd(app)
# T3 sequence (Q8IHZ9 whole entry): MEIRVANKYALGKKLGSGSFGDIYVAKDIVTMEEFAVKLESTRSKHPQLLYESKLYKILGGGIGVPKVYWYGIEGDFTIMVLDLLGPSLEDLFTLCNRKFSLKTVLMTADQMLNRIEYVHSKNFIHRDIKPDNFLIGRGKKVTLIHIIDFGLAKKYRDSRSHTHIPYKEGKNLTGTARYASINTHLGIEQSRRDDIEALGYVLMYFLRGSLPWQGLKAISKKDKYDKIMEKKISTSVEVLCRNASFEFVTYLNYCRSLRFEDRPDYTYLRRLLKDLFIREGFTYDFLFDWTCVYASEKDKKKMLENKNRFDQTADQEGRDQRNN
# In short: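 Chemoproteomic competition binding: Sepharose beads derivatized at 1 mM with the immobilized ligand (kinobeads prepared likewise). Free compound competed at six concentrations, 0.08–20 μM. Proteins were SP3-digested, TMT 10-plex labelled and quantified by LC-MS/MS on an Orbitrap. IC50 from the competition curve; apparent Kd corrected for protein depletion by the beads. Two independent experiments.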
# [14] = Binding affinity to GSK3 in Plasmodium falciparum 3D7 blood stage extract incubated for 1 hr in presence of ATP-competitive kinase inhibitor by kinobeads based pull down assay; conditions: read-out: Kd(app)
# In short: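 The free compound competed over six concentrations from 0.08 to 20 μM. Proteins were digested by a modified SP3 protocol, labelled with TMT 10-plex and quantified by LC-MS/MS. Apparent Kd was derived from IC50 corrected for bead depletion. Two independent experiments were run.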
# Sequence of Acetylcholinesterase (P22303 whole entry): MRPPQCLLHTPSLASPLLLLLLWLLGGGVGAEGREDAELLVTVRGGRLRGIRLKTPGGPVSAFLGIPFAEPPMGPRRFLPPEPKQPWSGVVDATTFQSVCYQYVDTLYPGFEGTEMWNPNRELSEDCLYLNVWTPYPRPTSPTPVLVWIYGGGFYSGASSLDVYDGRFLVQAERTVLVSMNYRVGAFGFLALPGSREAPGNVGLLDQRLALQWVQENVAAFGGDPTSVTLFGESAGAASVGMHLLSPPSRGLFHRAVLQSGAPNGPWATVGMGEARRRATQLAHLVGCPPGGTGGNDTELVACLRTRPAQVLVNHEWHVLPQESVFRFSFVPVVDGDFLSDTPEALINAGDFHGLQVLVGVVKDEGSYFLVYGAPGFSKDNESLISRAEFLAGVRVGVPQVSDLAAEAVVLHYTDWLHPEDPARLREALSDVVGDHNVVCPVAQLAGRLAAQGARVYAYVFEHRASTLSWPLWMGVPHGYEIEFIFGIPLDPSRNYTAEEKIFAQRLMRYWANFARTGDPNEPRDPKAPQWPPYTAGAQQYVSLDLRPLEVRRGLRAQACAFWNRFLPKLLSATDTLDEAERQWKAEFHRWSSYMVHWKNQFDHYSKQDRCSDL
# Sequence of Beta-2 adrenergic receptor (P07550 whole entry): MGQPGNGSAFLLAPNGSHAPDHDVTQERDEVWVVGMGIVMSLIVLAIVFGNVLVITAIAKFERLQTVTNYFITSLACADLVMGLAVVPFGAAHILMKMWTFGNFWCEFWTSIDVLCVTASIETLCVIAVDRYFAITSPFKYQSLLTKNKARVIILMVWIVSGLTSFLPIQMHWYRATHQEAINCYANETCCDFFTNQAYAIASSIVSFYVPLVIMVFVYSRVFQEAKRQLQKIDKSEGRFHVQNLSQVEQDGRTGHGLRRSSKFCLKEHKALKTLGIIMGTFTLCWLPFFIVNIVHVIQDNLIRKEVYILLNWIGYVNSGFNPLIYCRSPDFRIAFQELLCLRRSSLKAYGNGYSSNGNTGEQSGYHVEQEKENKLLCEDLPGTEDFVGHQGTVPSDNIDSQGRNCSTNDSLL
# Sequence of Voltage-dependent L-type calcium channel subunit alpha-1C (Q13936 whole entry): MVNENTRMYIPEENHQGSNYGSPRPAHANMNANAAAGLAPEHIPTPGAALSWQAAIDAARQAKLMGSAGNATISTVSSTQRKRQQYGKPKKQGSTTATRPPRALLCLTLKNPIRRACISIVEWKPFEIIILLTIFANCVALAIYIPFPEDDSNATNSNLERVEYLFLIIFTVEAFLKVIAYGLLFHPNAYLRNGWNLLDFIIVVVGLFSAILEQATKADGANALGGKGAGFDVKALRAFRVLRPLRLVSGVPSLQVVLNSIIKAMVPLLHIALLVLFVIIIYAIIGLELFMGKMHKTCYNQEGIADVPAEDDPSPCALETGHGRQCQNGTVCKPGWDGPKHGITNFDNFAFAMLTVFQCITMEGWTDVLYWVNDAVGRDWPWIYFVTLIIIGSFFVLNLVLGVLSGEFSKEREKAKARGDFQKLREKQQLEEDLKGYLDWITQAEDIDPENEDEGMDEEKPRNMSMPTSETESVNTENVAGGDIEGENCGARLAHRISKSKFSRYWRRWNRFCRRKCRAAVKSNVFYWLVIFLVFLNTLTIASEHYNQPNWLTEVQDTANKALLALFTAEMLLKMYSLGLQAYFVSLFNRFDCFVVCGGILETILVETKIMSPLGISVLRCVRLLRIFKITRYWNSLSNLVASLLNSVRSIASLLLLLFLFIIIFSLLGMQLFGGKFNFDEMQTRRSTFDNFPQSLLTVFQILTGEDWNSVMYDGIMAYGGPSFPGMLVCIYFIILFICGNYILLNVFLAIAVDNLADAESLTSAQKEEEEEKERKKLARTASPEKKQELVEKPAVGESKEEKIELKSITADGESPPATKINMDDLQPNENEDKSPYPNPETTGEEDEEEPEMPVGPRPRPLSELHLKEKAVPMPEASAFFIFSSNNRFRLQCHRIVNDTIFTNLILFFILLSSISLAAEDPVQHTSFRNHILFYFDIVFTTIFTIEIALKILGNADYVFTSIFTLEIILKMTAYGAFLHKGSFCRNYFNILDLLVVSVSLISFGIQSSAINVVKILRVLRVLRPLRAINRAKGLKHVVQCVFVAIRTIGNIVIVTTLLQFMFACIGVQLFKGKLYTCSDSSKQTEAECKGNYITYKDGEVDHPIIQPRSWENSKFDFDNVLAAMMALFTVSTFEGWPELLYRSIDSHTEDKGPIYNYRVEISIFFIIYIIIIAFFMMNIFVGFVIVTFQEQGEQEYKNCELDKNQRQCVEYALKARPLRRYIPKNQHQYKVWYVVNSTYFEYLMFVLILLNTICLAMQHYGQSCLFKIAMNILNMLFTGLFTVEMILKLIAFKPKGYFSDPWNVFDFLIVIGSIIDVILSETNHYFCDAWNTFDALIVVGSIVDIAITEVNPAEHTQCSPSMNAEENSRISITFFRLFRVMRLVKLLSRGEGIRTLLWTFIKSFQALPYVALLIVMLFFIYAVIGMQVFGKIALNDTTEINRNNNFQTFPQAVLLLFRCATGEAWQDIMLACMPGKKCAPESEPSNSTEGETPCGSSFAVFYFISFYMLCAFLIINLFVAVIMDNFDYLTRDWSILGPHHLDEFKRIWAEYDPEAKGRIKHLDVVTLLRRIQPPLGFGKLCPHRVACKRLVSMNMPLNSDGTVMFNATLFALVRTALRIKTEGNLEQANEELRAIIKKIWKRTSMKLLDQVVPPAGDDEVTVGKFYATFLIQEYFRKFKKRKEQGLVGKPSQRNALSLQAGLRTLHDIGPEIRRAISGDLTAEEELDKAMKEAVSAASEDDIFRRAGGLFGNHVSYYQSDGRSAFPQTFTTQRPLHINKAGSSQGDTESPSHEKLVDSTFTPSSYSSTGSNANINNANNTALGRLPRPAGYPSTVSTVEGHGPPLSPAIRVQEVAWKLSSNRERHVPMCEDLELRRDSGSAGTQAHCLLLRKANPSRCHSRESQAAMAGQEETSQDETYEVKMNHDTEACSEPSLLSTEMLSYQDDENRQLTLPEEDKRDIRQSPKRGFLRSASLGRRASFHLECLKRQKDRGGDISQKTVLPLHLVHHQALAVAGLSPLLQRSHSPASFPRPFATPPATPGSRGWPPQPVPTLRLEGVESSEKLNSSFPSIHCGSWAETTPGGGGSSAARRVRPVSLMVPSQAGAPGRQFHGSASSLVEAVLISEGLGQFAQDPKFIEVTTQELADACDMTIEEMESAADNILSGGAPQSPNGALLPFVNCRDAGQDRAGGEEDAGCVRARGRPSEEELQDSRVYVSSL
# Sequence of Calcium-dependent protein kinase 1 (P62344 whole entry): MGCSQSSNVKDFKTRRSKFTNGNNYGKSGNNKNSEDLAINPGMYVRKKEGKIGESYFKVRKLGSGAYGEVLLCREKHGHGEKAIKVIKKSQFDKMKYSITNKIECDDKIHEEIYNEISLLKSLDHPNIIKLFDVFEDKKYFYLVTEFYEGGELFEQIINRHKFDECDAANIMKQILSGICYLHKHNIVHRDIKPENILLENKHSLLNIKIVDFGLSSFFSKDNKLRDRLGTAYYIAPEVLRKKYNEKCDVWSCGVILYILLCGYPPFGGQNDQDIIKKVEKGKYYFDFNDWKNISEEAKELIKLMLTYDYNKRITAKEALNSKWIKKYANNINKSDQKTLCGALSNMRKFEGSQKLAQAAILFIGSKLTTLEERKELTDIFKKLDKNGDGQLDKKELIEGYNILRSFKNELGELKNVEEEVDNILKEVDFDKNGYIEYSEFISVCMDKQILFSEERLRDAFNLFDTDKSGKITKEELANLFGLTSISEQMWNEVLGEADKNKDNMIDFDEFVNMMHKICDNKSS
# Sequence of Voltage-gated potassium channel, IKs; KCNQ1(Kv7.1)/KCNE1(MinK) (P51787 whole entry): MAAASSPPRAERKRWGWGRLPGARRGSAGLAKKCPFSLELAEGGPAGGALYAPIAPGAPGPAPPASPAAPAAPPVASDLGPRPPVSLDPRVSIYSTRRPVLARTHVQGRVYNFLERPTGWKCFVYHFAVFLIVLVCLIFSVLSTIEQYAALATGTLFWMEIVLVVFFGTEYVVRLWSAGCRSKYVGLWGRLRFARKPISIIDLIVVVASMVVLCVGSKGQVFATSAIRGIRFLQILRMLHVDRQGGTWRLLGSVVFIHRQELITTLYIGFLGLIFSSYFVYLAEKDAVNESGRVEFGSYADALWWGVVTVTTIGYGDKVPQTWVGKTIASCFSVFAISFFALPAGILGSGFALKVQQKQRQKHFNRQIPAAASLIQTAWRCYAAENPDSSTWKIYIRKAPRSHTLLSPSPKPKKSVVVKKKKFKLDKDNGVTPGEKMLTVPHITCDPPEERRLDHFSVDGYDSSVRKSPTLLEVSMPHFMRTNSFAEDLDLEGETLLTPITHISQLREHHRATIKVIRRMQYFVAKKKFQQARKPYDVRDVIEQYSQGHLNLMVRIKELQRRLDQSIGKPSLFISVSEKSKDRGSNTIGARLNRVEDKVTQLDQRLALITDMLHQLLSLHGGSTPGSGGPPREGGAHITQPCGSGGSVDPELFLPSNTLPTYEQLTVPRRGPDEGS
compound,measurement,setting,value
Cc1cc(Nc2nccc(-c3sc(C4CCNCC4)nc3-c3ccc(F)cc3)n2)ccn1,solubility,[1],410 µM
same,CLH,[2],1.62 mL/min/g
same,CLH,[3],0.96 mL/min/g
same,IC50,[4],> 100000 nM
same,EC50,[5],> 100000 nM
same,IC50,[6],> 25000 nM
same,EC50,[7],> 50000 nM
same,IC50,[8],400 nM
same,IC50,[9],> 30000 nM
same,EC50,[10],90 nM
same,EC50,[11],150 nM
same,Kd,[12],50 nM
same,Kd,[13],150 nM
same,Kd,[14],90 nM
